Rows were chosen to be rich in hits. Some 3.5% of all compounds tested hit in one or more screens of this group.
MrgX1 antagonist – antagonists of human MrgX1 receptor, primary screen, HEK293 cells, Fluo-4 calcium flux | BAM8-22 antagonism; hits give low values | Mas-related G-protein coupled receptor member X1 (Homo sapiens), Q96LB2 | 310,000 tested, 1.3% active | B-score at 10 µM;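 active = calcium-response B-score plate-corrected more than 3 library SD below zero, starting fluorescence within 5 deviations, no agonist response on first addition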;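 also: peak minus trough fluorescence over baseline after final BAM8-22 challenge near maximal dose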
Target sequence (Q96LB2 whole entry, looked up): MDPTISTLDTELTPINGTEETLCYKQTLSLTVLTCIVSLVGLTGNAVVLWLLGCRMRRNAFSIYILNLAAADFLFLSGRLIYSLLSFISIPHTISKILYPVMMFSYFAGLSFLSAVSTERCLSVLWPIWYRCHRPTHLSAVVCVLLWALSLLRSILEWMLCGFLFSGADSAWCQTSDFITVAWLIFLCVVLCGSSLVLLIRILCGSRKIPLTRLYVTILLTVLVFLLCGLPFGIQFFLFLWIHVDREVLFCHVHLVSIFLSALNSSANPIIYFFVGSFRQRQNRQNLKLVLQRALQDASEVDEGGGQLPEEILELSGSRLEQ
MrgX1 allo act – positive allosteric modulators of MrgX1, primary screen, HEK293 cells, Fluo-4 calcium flux; 310,000 tested, 0.63% active; B-score at 10 µM; FDSS; hits give high values; Mas-related G-protein coupled receptor member X1 (Homo sapiens), Q96LB2;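 active = plate-corrected calcium response at least 3 library SD above typical, normal starting fluorescence, not activating the receptor alone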;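 also: compound read alongside a low EC10 to EC30 dose of BAM8-22 agonist; peak minus trough fluorescence over baseline measured at the second addition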
MrgX1 ag – agonists of human MrgX1 receptor, primary screen, HEK293 cells, Fluo-4 calcium flux; Mas-related G-protein coupled receptor member X1 (Homo sapiens), Q96LB2; Fluo-4 calcium fluorescence, agonist mode; hits give high values; B-score at 10 µM; 310,000 tested, 0.44% active;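 active = calcium response B-score plate-corrected fluorescence ratio at least 3 library SD, with starting fluorescence B-score inside 5 SD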
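Material: MrgX1-expressing HEK293 cells / Dosing: compound as first of three additions / Incubation: overnight seeding, then 1 h dark dye loading / Signal: Fluo-4 NW calcium fluorescence / Evaluation: B-scored fluorescence response ratio / Benchmarks: positive and negative control wells on each plate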
RGS4 act – RGS4 potentiators or activators, primary screen, cell-based, HEK293 M3R inducible RGS4, calcium flux; carbachol calcium flux Fluo4; hits give low values; B-score at 10 µM; 310,000 tested, 0.92% active; AID 463111, 2010;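 active = B-score of the integrated calcium signal more than 4 SD below the library mean, with starting fluorescence not abnormally high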;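 also: negative B-score means reduced calcium response which marks RGS4 activation or potentiation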
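Reagent: ECmax carbachol challenge; Test system: M3R-expressing HEK293 line, RGS4 induced by doxycycline; Schedule: overnight RGS4 induction, 30 min dye load 37 °C, 20 min compound RT; Detection: calcium dye Fluo4 fluorescence; Read-out: Agonist-evoked peak-minus-minimum fluorescence over baseline, integrated ratio, B score.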
RGS4 block – RGS4 inhibitors, primary screen, cell-based, HEK293 M3R inducible RGS4, calcium flux. 310,000 tested, 0.45% active. B-score at 10 µM. Fluo-4 calcium flux; hits give high values; triggered by carbachol at its EC20. AID 463165, 2010. Regulator of G-protein signaling 4 (Homo sapiens), P49798;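 active = B-score, a plate-corrected calcium signal, over three deviations above library mean, with baseline fluorescence within five deviations of library mean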;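 also: RGS4 expression induced by doxycycline in cells with stable M3 receptor; B-score is computed from the integrated fluorescence ratio over baseline after carbachol; higher B-score means a larger calcium signal and so more RGS4 inhibition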
Target sequence (P49798 whole entry, looked up): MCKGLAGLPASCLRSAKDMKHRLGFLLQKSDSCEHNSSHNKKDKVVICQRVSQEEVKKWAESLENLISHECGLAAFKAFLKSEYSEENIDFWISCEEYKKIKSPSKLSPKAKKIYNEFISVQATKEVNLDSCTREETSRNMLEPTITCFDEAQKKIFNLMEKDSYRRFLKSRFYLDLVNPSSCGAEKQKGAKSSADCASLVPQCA
RGS4 activ val – reduced carbachol calcium response, RGS4-induced M3R cells, confirmation, RGS4 activator project, cell-based, HEK293 M3R/RGS4 inducible, calcium flux, duplicate | shares compounds with RGS4 act | AID 602282, 2012 | 1,100 tested, 89% active | inhibition, % at 10 µM | carbachol calcium flux Fluo4;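 active = inhibition above 3 SD of the buffer control wells, cut at about 41% in these data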;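 also: signal is the integrated peak-minus-minimum Fluo4 fluorescence over baseline ratio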
M3R Ca counter – RGS4 activator counter-screen hit in non-induced cells. shares compounds with RGS4 act. HEK293 M3R non-induced RGS4, Fluo4 calcium flux; after carbachol challenge at its EC90. inhibition, % at 10 µM. 1,100 tested, 82% active. AID 602283;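 active = inhibition exceeding 3 SD of buffer-only control wells, cut at about 26% in these data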;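 also: percent drop in integrated peak-minus-baseline over baseline Fluo4 ratio after carbachol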
* = called active by the depositor; i = inactive; . = no result given.

SMILES | MrgX1 antagonist | MrgX1 allo act | MrgX1 ag | RGS4 act | RGS4 block | RGS4 activ val | M3R Ca counter
O=C(CN1CCCC1)N1c2ccccc2Sc2ccccc21 | i | i | i | -9.5* | i | 92* | 69*
Cc1ccc(CNC(=O)Cc2ccc(-c3ccccc3)cc2)cc1 | i | i | i | i | i | . | .
Cc1cc(Br)c2c(c1)C(O)(N1CCCCC1C)C(=O)N2 (configuration not stated) | i | i | i | i | i | . | .
CCCN=C1N/C(=C\c2ccco2)C(=O)N1c1ccccc1 | i | i | i | i | i | . | .
OC(C#CCN1CCCC1)(c1ccccc1)c1cccnc1 (configuration not stated) | i | i | i | -8.2* | i | 92* | 86*
CCC1CCC/C1=N\NC(=O)c1ccoc1C (configuration not stated) | i | i | i | i | i | . | .
CC(=O)c1cccc(NC(=O)c2ccc(CN3CCc4ccccc4C3)cc2)c1 | i | i | i | i | i | . | .
Cc1cnc(NC(=O)c2ccc(-c3nc4ccccc4s3)o2)s1 | i | i | i | -9.7* | i | 79* | 32*
Cc1nnc(SCC(=O)Nc2ccc([N+](=O)[O-])cc2)n1C | i | i | i | i | i | . | .
Cc1ccc(NS(=O)(=O)c2ccc(C(=O)N3CCC3)cc2)cc1 | i | i | i | i | i | . | .
C=CCN1C(=O)S/C(=C/c2ccsc2)C1=O | i | i | i | i | i | . | .
Cc1ccc(C(=O)N2CCCC(CCC(=O)N3CCN(c4ccccn4)CC3)C2)cn1 (configuration not stated) | i | i | i | i | i | . | .
COC(C/C=C/[C@@H](O)[C@H](C)OCc1ccccc1)OC | i | i | i | i | i | . | .
CCCN(CC(=O)Nc1ccccc1C)C(=O)c1ccc(Cl)c(S(=O)(=O)N2CCCC2)c1 | i | i | i | i | i | . | .
CN1C2CCC1CC(OC(c1ccccc1)c1ccccc1)C2 (configuration not stated) | i | i | i | -8.8* | i | 92* | 91*
Cn1c(CNC2CCCCC2)c(C#N)c2ccccc21 | i | i | i | i | i | . | .
Cc1sc2c(c1C)C(=O)/C(=C\Nc1ccncc1)S(=O)(=O)N2C | i | i | i | i | i | . | .
O=C(c1cccc(COc2ccc(Cl)cc2Cl)c1)N1CCN(c2ccccn2)CC1 | i | i | i | -7.9* | i | 94* | 80*
CCn1ncc(CN2CCCC(C(=O)c3cccc(OC(C)C)c3)C2)c1C (configuration not stated) | i | i | i | -10* | i | 84* | 38*
Cc1ccc(S(=O)(=O)Nc2cccc(C(=O)NCC(c3ccco3)N(C)C)c2)cc1F (configuration not stated) | i | i | i | -8.2* | i | 66* | 84*
CCOC(=O)CNS(=O)(=O)c1ccc(C)cc1 | i | i | i | i | i | . | .
CCCOc1ccc(OCCN2CCCC(C)C2)cc1 (configuration not stated) | i | i | i | -9.8* | i | 92* | 50*
CN(C(=O)CSc1nnc(-c2ccccc2F)o1)c1ccccc1 | i | i | i | i | i | . | .
CC(C)Cn1c(-c2csc3c2CCCC3)n[nH]c1=S | i | i | i | -8* | i | 94* | 67*
O=C(O)c1ccccc1NS(=O)(=O)c1ccc(NNC(=S)Nc2ccc(OC(F)F)cc2)c([N+](=O)[O-])c1 | . | . | . | -12* | i | 0 | 0
SMILES | MrgX1 antagonist | MrgX1 allo act | MrgX1 ag | RGS4 act | RGS4 block | RGS4 activ val | M3R Ca counter
O=C(NC1CCCCC1)C(c1ccccc1)N1CCCC1 (configuration not stated) | i | i | i | -8.8* | i | 94* | 64*
COc1cccc(-c2csc(N3CCN(C(=S)NCC(C)C)CC3)n2)c1 | i | i | i | -7.7* | i | 80* | 56*
O=C(CN1C(=O)/C(=C\c2ccccc2Cl)Oc2ccccc21)NCc1cccnc1 | i | i | i | i | i | . | .
CCN(CC(=O)Nc1c(F)cccc1F)C(=O)c1cc(-c2cccs2)nn1-c1ccccc1 | i | i | i | -9.4* | i | 52* | 84*
CC(C)CCNC(=S)Nc1ccc([N+](=O)[O-])cc1 | i | i | i | i | i | . | .
CC1(C)Cc2ccccc2C(N/N=C/c2ccc(Cl)cc2)=N1 | i | i | i | i | i | . | .
O=C1NC(=Nc2ccccc2Cl)S/C1=C\c1ccc(C(=O)O)cc1 | i | i | i | i | i | . | .
CC(=O)/C(=N/Nc1ccccc1[N+](=O)[O-])N1CCCc2ccccc21 | i | i | i | -11* | i | 93* | 89*
COc1cccc(-c2nc3c(c(SCC(=O)N4CCOCC4)n2)Cc2c(CO)cnc(C)c2O3)c1 | i | i | i | -8.1* | i | 40* | 84*
CCCCCC(O)(c1ccc(OCC)cc1)C(CN1CCOCC1)c1ccccc1 (configuration not stated) | i | i | i | i | i | . | .
COc1ccc(S(=O)(=O)n2cnc3cc(C)c(C)cc32)cc1C | i | i | i | -10* | i | 88* | 46*
COc1cc(-c2ncc3ccccn23)cc(OC)c1OC | i | i | i | i | i | . | .
CCCc1nnc(NC(=O)CCC(=O)NC2CCCc3ccccc32)s1 (configuration not stated) | i | i | i | i | i | . | .
O=C(CNC(=O)C(c1ccccc1)c1ccccc1)N/N=C\c1cccc(O)c1 | i | i | i | i | i | . | .
Cc1cc(C)c(S(=O)(=O)n2ccc3ccccc32)c(C)c1 | i | i | i | -9.5* | i | 76* | 29*
CCOc1ccc2[nH]c3c(N4CCc5ccccc5C4)ncnc3c2c1 | i | i | i | -8.5* | i | 94* | 72*
